Assays:
[1] = molecular target: T1, Glycogen synthase kinase-3 beta (Homo sapiens, UniProt P49841); assay: Inhibition of N-terminal NanoLuc-fused full length lysed GSK3B (unknown origin) transfected in HEK293T cells incubated for 2 hrs in presence of tracer K8 by NanoBRET assay; assay type: cell-based
Summary of the method: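 GSK3B NanoBRET run in the lysed mode, with cells permeabilized by digitonin to bypass compound cell penetration. EC50 values were derived from tracer displacement.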
Target sequence in this assay (P49841 whole entry, the tested form may be a part): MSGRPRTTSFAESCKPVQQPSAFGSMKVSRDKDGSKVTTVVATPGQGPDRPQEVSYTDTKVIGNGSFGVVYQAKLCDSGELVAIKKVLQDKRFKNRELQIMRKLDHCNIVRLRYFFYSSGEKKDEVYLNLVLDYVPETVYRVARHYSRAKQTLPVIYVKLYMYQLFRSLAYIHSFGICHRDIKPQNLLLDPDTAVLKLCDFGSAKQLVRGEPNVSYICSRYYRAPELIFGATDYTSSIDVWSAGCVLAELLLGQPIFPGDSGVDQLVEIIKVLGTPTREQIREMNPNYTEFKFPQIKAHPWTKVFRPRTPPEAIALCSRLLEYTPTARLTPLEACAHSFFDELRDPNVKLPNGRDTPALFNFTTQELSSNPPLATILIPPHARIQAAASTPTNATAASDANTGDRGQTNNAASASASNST

[2] = molecular target: T2, Bone morphogenetic protein receptor type-2 (Homo sapiens) (UniProt Q13873); assay: Binding affinity to BMPR2 (unknown origin) assessed as change in entropy by ITC assay
T2 sequence (whole entry): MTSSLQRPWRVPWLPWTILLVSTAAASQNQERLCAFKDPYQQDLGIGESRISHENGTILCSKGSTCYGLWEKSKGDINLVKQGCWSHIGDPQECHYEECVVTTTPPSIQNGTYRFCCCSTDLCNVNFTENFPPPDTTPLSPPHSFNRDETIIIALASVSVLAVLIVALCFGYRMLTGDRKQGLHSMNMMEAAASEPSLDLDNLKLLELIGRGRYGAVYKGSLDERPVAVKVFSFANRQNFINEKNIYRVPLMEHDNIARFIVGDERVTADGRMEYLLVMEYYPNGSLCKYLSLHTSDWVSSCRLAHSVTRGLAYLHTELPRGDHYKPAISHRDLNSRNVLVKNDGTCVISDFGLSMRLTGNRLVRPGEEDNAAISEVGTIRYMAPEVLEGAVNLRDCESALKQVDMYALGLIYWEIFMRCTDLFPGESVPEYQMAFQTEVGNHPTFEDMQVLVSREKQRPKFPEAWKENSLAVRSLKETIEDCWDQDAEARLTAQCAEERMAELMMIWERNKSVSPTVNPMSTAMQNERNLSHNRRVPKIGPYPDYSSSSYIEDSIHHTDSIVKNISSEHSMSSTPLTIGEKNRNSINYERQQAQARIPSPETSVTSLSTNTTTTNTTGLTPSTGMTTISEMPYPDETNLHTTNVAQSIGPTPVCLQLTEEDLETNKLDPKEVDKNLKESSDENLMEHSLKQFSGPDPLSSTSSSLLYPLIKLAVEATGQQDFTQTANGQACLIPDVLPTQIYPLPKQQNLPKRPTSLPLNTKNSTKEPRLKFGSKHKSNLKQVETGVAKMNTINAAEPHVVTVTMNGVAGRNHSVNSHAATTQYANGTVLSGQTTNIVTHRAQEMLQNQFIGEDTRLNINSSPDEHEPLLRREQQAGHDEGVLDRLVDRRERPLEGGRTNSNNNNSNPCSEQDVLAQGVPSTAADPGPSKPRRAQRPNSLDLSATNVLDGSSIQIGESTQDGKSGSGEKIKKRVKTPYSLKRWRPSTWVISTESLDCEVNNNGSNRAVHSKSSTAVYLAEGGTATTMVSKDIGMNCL
Summary of the method: (§1)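 Binding measured by isothermal titration calorimetry against the recombinant BMPR2 kinase domain. Thermodynamic binding parameters, including the dissociation constant, were derived from the titration data.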

[3] = molecular target: T2, Bone morphogenetic protein receptor type-2 (Homo sapiens); assay: Binding affinity to BMPR2 (unknown origin) assessed as change in enthalpy by ITC assay; summary of the method: as §1
[4] = molecular target: T1, Glycogen synthase kinase-3 beta; assay: Inhibition of N-terminal NanoLuc-fused full length intact GSK3B (unknown origin) transfected in HEK293T cells incubated for 2 hrs in presence of tracer K8 by NanoBRET assay; assay type: cell-based
Summary of the method: (§2)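 Cellular target engagement by NanoBRET in intact cells expressing NanoLuc-fused GSK3A or GSK3B, with EC50 values derived from tracer displacement.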
Target sequence in this assay (P49841 whole entry, the tested form may be a part): as the sequence (P49841 whole entry, the tested form may be a part) above

[5] = molecular target: T2, Bone morphogenetic protein receptor type-2 (Homo sapiens); assay: Binding affinity to recombinant BMPR2 (unknown origin) assessed as change in melting temperature at 10 uM by DSF assay
Summary of the method: (§3)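 Differential scanning fluorimetry on an in-house panel of 90 recombinant kinases. Stabilization is read as the shift in melting temperature (ΔTm) relative to ligand-free protein. Staurosporine served as the positive control, and binding was also compared against its ΔTm.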

[6] = molecular target: T3, Bone morphogenetic protein receptor type-2 (Homo sapiens, UniProt Q13873); assay: Inhibition of BMPR2 (174 to end residues) (unknown origin) using MBP as substrate incubated for 60 mins in presence of ATP by ADP Glo assay
T3 sequence (Q13873 whole entry): T2 sequence (whole entry)
Summary of the method: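 Enzymatic inhibition of the BMPR2 kinase was read out by ADP-Glo detection of ADP formed, and IC50 values were derived from concentration–response data.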

TGF-beta receptor type-1 = molecular target: T4, TGF-beta receptor type-1 (Homo sapiens, UniProt P36897); assay: Inhibition of ALK5 (unknown origin) assessed as dissociation constant
T4 sequence (P36897 whole entry): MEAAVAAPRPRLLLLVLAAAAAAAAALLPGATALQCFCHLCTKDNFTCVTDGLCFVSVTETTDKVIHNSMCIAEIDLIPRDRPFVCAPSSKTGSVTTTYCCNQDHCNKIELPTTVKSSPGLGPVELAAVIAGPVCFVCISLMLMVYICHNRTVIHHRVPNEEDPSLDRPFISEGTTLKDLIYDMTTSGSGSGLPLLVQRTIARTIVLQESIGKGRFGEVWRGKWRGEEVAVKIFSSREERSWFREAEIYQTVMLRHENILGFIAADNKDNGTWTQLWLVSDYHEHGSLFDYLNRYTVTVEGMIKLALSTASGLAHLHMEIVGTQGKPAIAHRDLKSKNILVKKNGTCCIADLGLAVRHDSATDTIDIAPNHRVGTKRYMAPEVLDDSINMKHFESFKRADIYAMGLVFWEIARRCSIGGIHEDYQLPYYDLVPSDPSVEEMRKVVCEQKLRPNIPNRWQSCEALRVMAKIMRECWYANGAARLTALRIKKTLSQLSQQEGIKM

[7] = molecular target: T1, Glycogen synthase kinase-3 beta; assay: Binding affinity to recombinant GSK3B (unknown origin) assessed as change in melting temperature at 10 uM by DSF assay; summary of the method: as §3
Target sequence in this assay (P49841 whole entry, looked up, the tested form may be a part): as the sequence (P49841 whole entry, the tested form may be a part) above

[8] = molecular target: Glycogen synthase kinase-3 alpha (Homo sapiens, UniProt P49840); assay: Inhibition of N-terminal NanoLuc-fused full length GSK3A (unknown origin) transfected in HEK293T cells incubated for 2 hrs in presence of tracer K8 by NanoBRET assay; assay type: cell-based; summary of the method: as §2
[9] = molecular target: T3, Bone morphogenetic protein receptor type-2; assay: Inhibition of BMPR2 (unknown origin) assessed as dissociation constant by ITC assay; summary of the method: as §1
[10] = system: BMP2-inducible protein kinase (Homo sapiens); assay: Binding affinity to recombinant BMP2K (unknown origin) assessed as change in melting temperature at 10 uM by DSF assay
[11] = molecular target: T5, Serine/threonine-protein kinase 3 (Homo sapiens) (UniProt Q13188); assay: Binding affinity to recombinant STK3 (unknown origin) assessed as change in melting temperature at 10 uM by DSF assay; summary of the method: as §3
T5 sequence (whole entry): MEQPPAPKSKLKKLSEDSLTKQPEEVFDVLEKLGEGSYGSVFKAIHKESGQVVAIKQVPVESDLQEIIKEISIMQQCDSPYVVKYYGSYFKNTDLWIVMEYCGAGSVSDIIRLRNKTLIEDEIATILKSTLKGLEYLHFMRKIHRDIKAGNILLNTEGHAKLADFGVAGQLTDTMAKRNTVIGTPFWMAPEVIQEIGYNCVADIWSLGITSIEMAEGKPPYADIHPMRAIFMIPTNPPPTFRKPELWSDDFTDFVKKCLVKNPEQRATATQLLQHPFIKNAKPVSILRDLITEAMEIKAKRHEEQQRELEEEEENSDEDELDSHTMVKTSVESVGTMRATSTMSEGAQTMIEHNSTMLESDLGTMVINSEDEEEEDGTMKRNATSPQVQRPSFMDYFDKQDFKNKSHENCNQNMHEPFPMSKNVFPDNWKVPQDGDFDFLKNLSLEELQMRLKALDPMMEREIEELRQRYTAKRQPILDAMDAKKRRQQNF

Sequence of Glycogen synthase kinase-3 alpha (P49840 whole entry, the tested form may be a part): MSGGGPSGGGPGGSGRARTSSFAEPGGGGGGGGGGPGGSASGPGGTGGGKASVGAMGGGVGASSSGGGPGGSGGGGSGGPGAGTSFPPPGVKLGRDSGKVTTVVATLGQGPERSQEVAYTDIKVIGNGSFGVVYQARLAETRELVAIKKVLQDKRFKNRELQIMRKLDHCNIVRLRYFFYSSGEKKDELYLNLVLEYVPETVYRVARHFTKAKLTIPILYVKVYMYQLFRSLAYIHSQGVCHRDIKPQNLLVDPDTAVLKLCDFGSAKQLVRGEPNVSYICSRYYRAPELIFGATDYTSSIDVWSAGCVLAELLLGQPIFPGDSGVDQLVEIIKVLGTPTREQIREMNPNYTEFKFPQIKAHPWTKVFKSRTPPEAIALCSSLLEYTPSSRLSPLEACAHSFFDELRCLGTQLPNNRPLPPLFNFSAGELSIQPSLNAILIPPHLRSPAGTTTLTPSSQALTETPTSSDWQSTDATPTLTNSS

ΔTm [5] [°C]	IC50 [6] [nM]	ΔTm [7] [°C]	ΔTm [10] [°C]	ΔTm [11] [°C]	Compound	IC50 [1] [nM]	deltaS [2] [cal/mol.K]	deltaH [3] [kcal/mol]	IC50 [4] [nM]	Kd (TGF-beta receptor type-1) [nM]	IC50 [8] [nM]	Kd [9] [nM]
–	–	> 5	> 5	> 5	O=C1NCCCCCCNc2nccc(n2)Nc2cc1[nH]n2	–	–	–	–	–	–	–
5	461	7.2	–	–	O=C1NCCc2cccc(c2)Nc2nccc(n2)Nc2cc1[nH]n2	–	–	–	–	–	–	–
4.6	630	4.9	–	–	O=C1NCCCCCNc2nccc(n2)Nc2cc1[nH]n2	3500	–	–	> 45000	–	> 45000	–

Compound	ΔTm [5] [°C]	IC50 [6] [nM]	ΔTm [7] [°C]	ΔTm [10] [°C]	ΔTm [11] [°C]	IC50 [1] [nM]	deltaS [2] [cal/mol.K]	deltaH [3] [kcal/mol]	IC50 [4] [nM]	Kd (TGF-beta receptor type-1) [nM]	IC50 [8] [nM]	Kd [9] [nM]
N#CCc1ccc(Nc2nccc(Nc3cc(C4CC4)[nH]n3)n2)cc1	9.2	36.2	14	–	–	1.2	-1.97	-9.61	3.8	324	4	186
